In the library only some 3.7% were active in any assay of this set; here they are far more common.
RBBP9 inhibitor = human RBBP9 hydrolase inhibition. O75884. recombinant RBBP9, FP-Rh probe fluorescence polarization. inhibition, % at 7.94 µM. actives 0.2% (n = 220,000);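 active means inhibition above the campaign mean of all tested compounds plus 3 SD, cut at about 14% in these data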;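 further: plate controls were DMSO wells with RBBP9 for no effect and wells lacking RBBP9 protein for full effect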
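Measured by – fluorescence polarization · Test system – RBBP9 protein · Input – 2.5 µM RBBP9 dispensing solution, before mixing · Measure – percent inhibition from mP, scaled between DMSO and no-protein wells · Benchmarks – DMSO-treated enzyme wells and wells lacking RBBP9 · Times – preincubation 30 min plus labeling 45 min at 25 °C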
14-3-3 Bad inh = disrupts binding of bovine 14-3-3 zeta to phospho-Bad peptide. TR-FRET 14-3-3zeta/Dy647-pBad peptide displacement, 1 h. AID 781. actives 0.71% (n = 220,000). inhibition, % at 21.7 µM. P63103;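 active means inhibition above about 70%, limit read from the data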;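 further: 0% = full 14-3-3 plus peptide FRET controls and 100% = background without 14-3-3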
NCF1 inh = blocks human p47phox regulatory protein of NADPH oxidases. p47phox/p22phox peptide binding, fluorescence polarization, 2 h. inhibition, % at 24.7 µM. actives 0.53% (n = 220,000);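 further: 0% = p47phox with labelled peptide and 100% = labelled peptide alone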
WT yeast gro inh = growth inhibition of WT yeast, mitochondrial fusion screen | mitochondrial fusion phenotypic screen, WT strain | actives 2.1% (n = 190,000) | inhibition, % at 10 µM; in the data active means inhibition above about 58%; tested in S. cerevisiae
EBV gp42 inh = inhibitors of Epstein-Barr virus glycoprotein 42. Q1HVG2. Fluorescence polarization binding assay, mP read-out. inhibition, % (tested at 21.74 µM). actives 0.42% (n = 220,000). AID 1085; in the data active means inhibition above about 50%
Target sequence (Q1HVG2 whole entry, looked up): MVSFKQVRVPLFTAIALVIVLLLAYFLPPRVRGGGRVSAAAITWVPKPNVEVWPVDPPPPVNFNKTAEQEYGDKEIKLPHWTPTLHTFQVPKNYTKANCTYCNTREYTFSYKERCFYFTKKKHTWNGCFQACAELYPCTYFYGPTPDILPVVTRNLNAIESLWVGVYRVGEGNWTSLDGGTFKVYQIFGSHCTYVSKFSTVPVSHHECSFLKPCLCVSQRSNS
eIF4E 4G PPI = inhibitors of eIF4E and eIF4G interaction in translation initiation | P63073+Q04637 | TR-FRET eIF4E-eIF4GI(517-606) binding, 2 h | inhibition, % at 21.7 µM | actives 0.37% (n = 220,000) | AID 782;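 further: 0% = full FRET control wells and 100% = background wells lacking eIF4GI fragment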
The depositor's hits bear a star; x = not tested or not shown; [ ] = dose if it differs, or a comment.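 How the source made its calls, unless noted: active means inhibition above about 30% (limit read from the data); inactive means the rest.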

SMILES	RBBP9 inhibitor	14-3-3 Bad inh	NCF1 inh	WT yeast gro inh	EBV gp42 inh	eIF4E 4G PPI
O=C(c1c(F)c(F)c(F)c(F)c1F)N(Cc1ccccc1)Cc1ccccc1	-10	7	-2	66*	-2	4
O=C(O)c1ccccc1C(=O)NC1CCCCNC1=O (configuration not stated)	1	1	-12	x	-8	5
CC1CCCCC1NC(=O)CN1C(=O)c2cccc(N)c2C1=O (configuration not stated)	2	-4	10	-12	79*	2
O=C(NNc1cc(N2CCOCC2)nc(N2CCOCC2)n1)c1ccc([N+](=O)[O-])cc1	-3	-9	49*	15	-25	-4
O=C(Cc1cccs1)N(Cc1cccs1)C1(C(=O)NC2CCCC2)CCCCC1	-2	2	0	9	-14	-4
CCCCOP(=O)(c1ccc(N(C)C)cc1)C(Nc1ccccc1)c1ccccc1 (configuration not stated)	-8	3	-3	81*	10	-12
Cc1ccc2c(ccc(=S)n2C)c1	-1	-10	-9	-3	-2	2
CCC(C)Sc1nc2c(c(=O)n1C)SC(C)C2 (configuration not stated)	-6	0	-16	61*	-20	-2
CCC(C)[C@H](N)c1cn([C@@H](CCCCN)C(=O)N2CCNCC2)nn1 (some centres not stated)	9	2	-9	-4	-9	0
c1ccc(CNc2nc(-c3cccs3)nc3ccccc23)nc1	-1	-2	-3	-4	12	1
CCOc1cccc2c1OC1(C)CC2NC(=O)N1Cc1ccccc1 (configuration not stated)	-6	1	60*	9	5	-2
COc1cc(NC(=O)c2csc(N)n2)cc(C(=O)Nc2cccc(C(F)(F)F)c2)c1	x	-3	-5	x	-7	0
Cc1cc(C)n(-c2nnc3n2N=C(c2ccccc2)CS3)n1	-10	4	0	-7	-4	42*
CCc1cccc(NC(=S)N2CCC(c3ccccc3)C2)c1 (configuration not stated)	-9	1	x	76*	-4	1
O=C(CSc1ncn[nH]1)N1c2ccccc2Sc2ccccc21	-1	-1	-31	x	-2	-2
CC(=O)c1ccc(NC(=S)Nc2cccc(Cl)c2C)cc1	-3	-11	-30	-5	5	-4
O=S(=O)(Nc1cccc(-c2nc3cccnc3s2)c1)c1ccc2c(c1)OCCO2	-16	-3	-27	68*	-15	-2
CCOc1ccc(CCNS(=O)(=O)c2cnc[nH]2)cc1OCC	3	3	62*	11	-1	-3
CSc1ccc(Cl)c(C(=O)NCCOc2cc(C)ccc2C(C)C)c1	-8	2	-11	62*	-4	-9
Cc1ccc(C(=O)NNC(=O)CCN2C(=O)C3CCCCC3C2=O)cc1 (configuration not stated)	-2	-3	-11	-19	-11	-1
CCOC(=O)C1C(=O)CC(C)(O)C(C(=O)OCC)C1c1ccc([N+](=O)[O-])cc1 (configuration not stated)	-3	5	-3	x	1	0
Cn1ncc(Br)c1N1C(=O)CCC1=O	3	-1	-4	x	-9	3
CCc1nnc(NC(=O)CSc2nc3cc(OC)ccc3cc2C)s1	-7	-1	-5	-2	-10	1
COc1ccccc1C(=O)NC(=S)/C=C1/N(C)c2ccccc2C1(C)C	-6	-21	-49	78*	5	-6
CCC1=NN2C(=N)/C(=C\c3ccc(SCc4ccco4)o3)C(=O)N=C2S1	-8	-1	-152	26	-8	2
O=C(c1ccc(Cn2c(=S)[nH]c3ccc(N4CCOCC4)cc3c2=O)cc1)N1CCN(c2ccc(F)cc2)CC1	3	-28	-12	-4	-14	-14
CN1CCN(c2nc3c(c(=O)n(C)c(=O)n3C)n2Cc2cccc3ccccc23)CC1	-1	-7	13	-41	-20	-2
CCCCC(=O)/C=C/n1c(=S)oc2ccccc21	-5	-12	-18	11	-20	-4

Screening data from PubChem BioAssay.
